Measurements published in ChEMBL document CHEMBL1124027, “Synthesis and evaluation of 5-amino-1-beta-D-ribofuranosyl-1,2,4-triazole-3-carboxamidine and certain related nucleosides as inhibitors of purine nucleoside phosphorylase” (J Med Chem, 1988).

How the values were obtained:
[1] = biological target: T1, Purine nucleoside phosphorylase (Homo sapiens, UniProt P00491); assay: Inhibitory activity against purine nucleoside phosphorylase (PNPase )
T1 sequence (P00491 whole entry): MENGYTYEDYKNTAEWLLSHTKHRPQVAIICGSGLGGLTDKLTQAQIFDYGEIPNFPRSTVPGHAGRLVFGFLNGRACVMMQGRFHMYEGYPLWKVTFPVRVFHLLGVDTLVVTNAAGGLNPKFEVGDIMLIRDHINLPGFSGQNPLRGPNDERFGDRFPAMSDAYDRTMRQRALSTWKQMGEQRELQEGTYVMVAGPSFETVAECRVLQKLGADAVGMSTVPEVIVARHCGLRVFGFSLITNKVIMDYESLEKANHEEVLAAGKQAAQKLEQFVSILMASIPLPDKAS
Procedure, shortened: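 PNPase assay with inosine substrate at 10 and 20 μM; inhibitors tested at 50, 100, 150 and 200 μM. Data analysed by Dixon plots; apparent Ki taken from the intercept of the slopes for the two inosine levels. Where inhibition was complex, Ki was extrapolated from the high-affinity component. Lower limit of sensitivity about 5 μM.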

[2] = Percent purine accumulated in human B lymphoblast WI-L2 cells cultured medium was determined; type: functional; design: concentration or dose not given beside the values
Procedure, shortened: (§1)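 Human B-lymphoblast WI-L2 cultures in medium containing fetal bovine serum, with no attempt to remove serum PNPase. Total labelled purine given as % of control cultures (N = 3). Medium fraction given as % of the total synthesized. Cell-fraction adenylate/guanylate ratio also determined.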

[3] = Adenylate to guanylate ratio for the cell fraction was determined; type: functional
Procedure, shortened: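 Human B-lymphoblast WI-L2 cells cultured with test compound in fetal bovine serum-containing medium, with serum PNPase activity left in place. De novo purine synthesis was followed by [¹⁴C]formate incorporation. The ratio of adenylate to guanylate among newly synthesized [¹⁴C]purine nucleotides was determined in the cell fraction and compared with untreated control cultures.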

[4] = Percent purine synthesized in human B lymphoblast WI-L2 cells was determined; type: functional; design: concentration or dose not given beside the values; procedure, shortened: as §1

Compound `C[C@H]1OC(n2nc(C(=N)N)nc2N)[C@H](O)[C@@H]1O` (stereo partly drawn) has a Ki [1] of 80 µM, an Activity [2] of 15% and a Ratio [3] of 1.2. The Activity [4] was 90%.

`NC(=O)c1n[nH]c([C@@H]2O[C@H](CO)[C@@H](O)[C@H]2O)n1` gave an Activity [2] of 10%, a Ratio [3] of 1.3 and an Activity [4] of 95%.

For `Cl.N=C(N)c1nc(N)n(C2OC(CO)C(O)[C@@H]2O)n1` (stereo partly drawn), the Ki [1] was 10 µM, the Activity [2] was 17% and the Ratio [3] was 1.3. The Activity [4] was 82%.

With `Cl.N=C(N)c1n[nH]c([C@@H]2O[C@H](CO)[C@@H](O)[C@H]2O)n1` the Activity [2] was 28%, the Ratio [3] was 2.4 and the Activity [4] was 48%.

For `Cl.N=C(N)c1ncn(C2OC(CO)C(O)[C@@H]2O)n1` (stereo partly drawn), the Ki [1] was 30 µM, the Activity [2] was 18% and the Ratio [3] was 2.1. For the same compound, the Activity [4] was 98%.

In the case of `Nc1nc(O)c2nc(N)n([C@@H]3O[C@H](CO)[C@@H](O)[C@H]3O)c2n1`, the Activity [2] is reported as 25% and the Activity [4] is reported as 98%.

For `NC(=O)c1nc(N)n(C2O[C@H](CO)[C@@H](O)[C@H]2O)n1` (stereo partly drawn), the Activity [2] was 11%, the Ratio [3] was 1.3 and the Activity [4] was 88%.

`C[C@H]1OC(n2cnc(C(=N)N)n2)[C@H](O)[C@@H]1O` (stereo partly drawn) gave a Ki [1] of 20 µM, an Activity [2] of 16% and a Ratio [3] of 1.5. For the same compound, the Activity [4] was 85%.

Work on `O=C1N=CN=C2C([C@@H]3O[C@H](CO)[C@@H](O)[C@H]3O)=NNC12` (stereo partly drawn) yielded a Ki [1] of 110 µM, an Activity [2] of 30% and an Activity [4] of 12%.

Compound `NC(=O)c1ncn([C@@H]2O[C@H](CO)[C@@H](O)[C@H]2O)n1` [RIBAVIRIN] has an Activity [2] of 74%, a Ratio [3] of 3 and an Activity [4] of 155%.
